Measurements pooled from the literature.
Each line is one published result; the experiments were not run side by side.
DRD3: D(3) dopamine receptor (DRD3, Homo sapiens, UniProt P35462)
PDE10A: cAMP and cAMP-inhibited cGMP 3',5'-cyclic phosphodiesterase 10A (PDE10A, Homo sapiens, UniProt Q9Y233)
SLC6A3: Sodium-dependent dopamine transporter (SLC6A3, Homo sapiens, UniProt Q01959)

`Cc1[nH]cc(S(=O)(=O)Nc2ccc(C(F)(F)F)c(Cl)c2)c1C(=O)N(C)C` gave an Emax of 83% (DRD3; β-arrestin recruitment, agonist; 90 min).
The inhibition of `COc1cc2ncnc(C(=O)c3cccc4ccccc34)c2cc1OC` is reported as 52% (PDE10A; enzyme activity, inhibitor, FP; 0.1 µM).
`CCOC(=O)C12CC1C(n1ccc3c(NC4CC4)nc(C#Cc4ccccc4)nc31)C(O)C2O` (stereo not drawn) gave an inhibition of -260% (SLC6A3; ligand displacement, radioligand; 10 µM).
`COc1ccc2nccc(Cc3cccc(-c4ccc(C(=O)O)cc4)c3)c2c1` has an inhibition of 11% (PDE10A; enzyme activity, inhibitor, FP; 0.1 µM).
With `Cc1[nH]c(C)c(S(=O)(=O)Nc2ccc([N+](=O)[O-])c(Cl)c2)c1C(=O)N1CCC(F)(F)C1` the Emax was 101% (DRD3; β-arrestin recruitment, agonist; 90 min).
With `COc1ccc2oc(-c3ccc4nc(N)oc4c3)c/c(=N\c3ccccc3NC(=O)CCN)c2c1` the remaining binding was 100% (Activated CDC42 kinase 1 (TNK2, Homo sapiens, UniProt Q07912); binding; 1 µM).
For `N#CC[C@@]12C[C@@H]1[C@@H](n1cnc3c(Nc4ccccc4)nc(I)nc31)[C@H](O)[C@@H]2O`, the inhibition was 54% (SLC6A3; ligand displacement, radioligand; 10 µM).
The Emax of `Cc1[nH]c(C)c(S(=O)(=O)Nc2ccc(C(F)(F)F)c(Cl)c2)c1C(=O)N1CCCC1` is reported as 92% (DRD3; β-arrestin recruitment, agonist; 90 min).
The inhibition of `c1ccc(-c2cccc(Cc3ccnc4ccccc34)c2)cc1` is reported as 0% (PDE10A; enzyme activity, inhibitor, FP; 0.1 µM).
`CCOC(=O)[C@@]12C[C@@H]1[C@@H](n1cnc3c(Nc4ccccc4)nc(I)nc31)[C@H](O)[C@@H]2O` gave an inhibition of 32% (SLC6A3; ligand displacement, radioligand; 10 µM).
For `COc1ccc2ccnc(Cc3cccc(-c4ccccc4)c3)c2c1`, the inhibition was 5% (PDE10A; enzyme activity, inhibitor, FP; 0.1 µM).
The inhibition of `CCOC(=O)[C@@]12C[C@@H]1[C@@H](n1cnc3c(NCCO)nc(I)nc31)[C@H](O)[C@@H]2O` is reported as 20% (SLC6A3; ligand displacement, radioligand; 10 µM).
With `CCCCC(=O)Nc1ccc(-c2ccc3ncn(CCC)c(=O)c3c2)cn1` the remaining binding was 86% (Dual specificity protein kinase CLK4 (CLK4, Homo sapiens, UniProt Q9HAZ1); binding, competition with immobilised ligand; 0.5 µM).
The inhibition of `c1ccc2c(Cc3ccc4cn(C5COC5)nc4c3)nccc2c1` is reported as 0% (PDE10A; enzyme activity, inhibitor, FP; 0.1 µM).
For `N#C[C@@]12C[C@@H]1[C@@H](n1cnc3c(Nc4ccc(Cl)c(Cl)c4)nc(I)nc31)[C@H](O)[C@@H]2O`, the inhibition was -9% (SLC6A3; ligand displacement, radioligand; 10 µM).
The Emax of `Cc1ccc(NS(=O)(=O)c2c(C)[nH]c(C)c2C(=O)N2CCC(F)(F)C2)cc1Cl` is reported as 95% (DRD3; β-arrestin recruitment, agonist; 90 min).
For `COc1cc2ccnc(Cc3ccc4cnn(C)c4c3)c2cc1OC`, the inhibition was 69% (PDE10A; enzyme activity, inhibitor, FP; 0.1 µM).
`Cc1ccc(NS(=O)(=O)c2c(C)[nH]c(C)c2C(=O)N2CCC2)cc1Cl` gave an Emax of 96% (DRD3; β-arrestin recruitment, agonist; 90 min).
`COc1ccc2nccc(Cc3ccc(OC)c(OC)c3)c2c1` gave an inhibition of 3% (PDE10A; enzyme activity, inhibitor, FP; 0.1 µM).
For `Cc1[nH]c(C)c(S(=O)(=O)Nc2cc(Cl)cc(C(F)(F)F)c2)c1C(=O)N1CCC(F)(F)C1`, the Emax was 101% (DRD3; β-arrestin recruitment, agonist; 90 min).
The inhibition of `N#C[C@@]12C[C@@H]1[C@@H](n1cnc3c(Nc4ccccc4)nc(C#Cc4ccc(Cl)s4)nc31)[C@H](O)[C@@H]2O` is reported as 74% (SLC6A3; ligand displacement, radioligand; 10 µM).
For `Cc1[nH]c(C)c(S(=O)(=O)Nc2ccc(C(F)(F)F)c(Cl)c2)c1C(=O)NCC(F)(F)F`, the Emax was 98% (DRD3; β-arrestin recruitment, agonist; 90 min).
With `COc1cc2ncnc(Cc3cccc(-c4ccncc4)c3)c2cc1OC` the inhibition was 57% (PDE10A; enzyme activity, inhibitor, FP; 0.1 µM).
`CCOC(=O)C12CC1C(n1ccc3c(NCCCc4ccccc4)nc(C#Cc4ccc(Cl)s4)nc31)C(O)C2O` (stereo not drawn) has an inhibition of 61% (SLC6A3; ligand displacement, radioligand; 10 µM).
For `Cc1[nH]cc(S(=O)(=O)Nc2ccc(C(F)(F)F)c(Cl)c2)c1C(=O)N1CCC(F)(F)C1`, the Emax was 91% (DRD3; β-arrestin recruitment, agonist; 90 min).
`CCOC(=O)[C@@]12C[C@@H]1[C@@H](n1cnc3c(NCCCCCCc4ccccc4)nc(I)nc31)[C@H](O)[C@@H]2O` has an inhibition of 73% (SLC6A3; ligand displacement, radioligand; 10 µM).
For `C1=C/COCc2cc(ccc2OCCN2CCCC2)Nc2nccc(n2)-c2cccc(c2)COC/1`, the remaining binding was 100% (Serine/threonine-protein kinase D1 (PRKD1, Homo sapiens, UniProt Q15139); binding; 0.1 µM).
